Published values of several laboratories.
Protocols differ between the studies behind these lines.
Target: Activin receptor type-1 (ACVR1, Homo sapiens, UniProt Q04771)
One construct used (Q04771 21-509): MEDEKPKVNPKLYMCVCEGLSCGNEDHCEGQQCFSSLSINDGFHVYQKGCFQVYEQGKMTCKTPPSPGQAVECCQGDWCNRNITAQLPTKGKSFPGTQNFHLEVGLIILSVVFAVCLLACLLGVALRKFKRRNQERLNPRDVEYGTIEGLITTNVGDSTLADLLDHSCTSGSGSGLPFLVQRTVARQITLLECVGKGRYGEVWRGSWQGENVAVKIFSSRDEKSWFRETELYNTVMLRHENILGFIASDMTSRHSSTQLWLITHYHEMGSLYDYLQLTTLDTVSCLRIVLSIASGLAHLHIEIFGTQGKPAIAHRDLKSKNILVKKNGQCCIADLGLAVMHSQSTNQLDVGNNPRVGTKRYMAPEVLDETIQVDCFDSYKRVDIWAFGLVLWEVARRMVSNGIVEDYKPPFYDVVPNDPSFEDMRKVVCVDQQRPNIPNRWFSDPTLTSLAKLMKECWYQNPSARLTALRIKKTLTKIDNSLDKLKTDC

SMILES | read-out | technique | concentration | remaining binding [%]
FC(F)(F)c1ccc2c(c1)nc(-c1cccnc1)n2C1CC1 | cell-free assay | competition with immobilised ligand | 1 µM | 100
C=CC(=O)N1CCC(C(=O)NCC(=O)N2CCN(c3nc(-c4cnc(N)nc4C(F)F)nc(N4CCOCC4)n3)CC2)CC1 | binding | competition with immobilised ligand | 1 µM | 100
O=C1CCc2cc(Nc3cc(OC4CCOCC4)c([N+](=O)[O-])cc3Cl)ccc2N1 | cell-free assay | competition with immobilised ligand | 1 µM | 100
Cc1cnc(Nc2ccc(C(=O)N3CCC(N4CCCC4)CC3)cc2)nc1-c1cc2ccccc2s1 | binding | competition with immobilised ligand | 1 µM | 72
Cc1cnn2ncc(-c3ccnc(N(C)C)n3)c2c1 | binding | – | 1 µM | 100
Nc1ncc2c(n1)-c1c([nH]c3ccc(C#CC4CC4)cc13)CCCC2 | binding | competition with immobilised ligand | 1 µM | 100
CN(C)c1ncc(F)c(-c2cnn3ncccc23)n1 | binding | – | 1 µM | 79
COc1ncc2cc3ccccc3nc2c1C#N | cell-free assay | competition with immobilised ligand | 5 µM | 100
O=C(Nc1c[nH]nc1C(=O)NC1CCNCC1)c1cc(F)cc(F)c1 | binding | competition with immobilised ligand | 1 µM | 100
O=C(NCCCC1CCCCC1)c1ccc(CNC(=O)c2cnn(-c3ccccc3)c2C(F)(F)F)cc1 | cell-free assay | competition with immobilised ligand | 0.1 µM | 100
CN(C)c1nccc(-c2cnn3ncccc23)n1 | binding | – | 1 µM | 90
COc1ccc2c(O[C@@H]3C[C@H]4C(=O)N[C@]5(C(=O)O)CC5/C=C\CCCCC[C@H](NC(=O)OC5CCCC5)C(=O)N4C3)cc(-c3csc(NC(=O)C(C)C)n3)nc2c1C (stereo partly drawn) | cell-free assay | competition with immobilised ligand | 1 µM | 100
COc1cnc(Nc2cccc(S(N)(=O)=O)c2)nc1N1CCN(c2ccccc2)C(=O)C1 | binding | competition with immobilised ligand | 1 µM | 100
N[C@H]1CCN(c2nccc(-c3cnn4ncccc34)n2)C1 | binding | – | 1 µM | 85
Cc1nc(N2CC[C@@H](O)C2)ncc1-c1cc(C(F)(F)F)cc2[nH]ncc12 | cell-free assay | competition with immobilised ligand | 1 µM | 80
O=C(NCCCN1CCOCC1)c1ccc(Nc2nccc(-c3cc4ccccc4s3)n2)cc1 | binding | competition with immobilised ligand | 1 µM | 14
c1cnn2ncc(-c3ccnc(N4CCC45COC5)n3)c2c1 | binding | – | 1 µM | 64
C[C@H](c1cccc(C#N)c1)n1cc(Cl)cc(C(N)=O)c1=N | cell-free assay | competition with immobilised ligand | 1 µM | 88
O=C(c1ccc(Nc2ncc(Cl)c(-c3ccc(Cl)s3)n2)cc1)N1CCC(N2CCCC2)CC1 | binding | competition with immobilised ligand | 1 µM | 41
C[C@@H]1CCN(c2nccc(-c3cnn4ncccc34)n2)C1 | binding | – | 1 µM | 100
CNC(=O)[C@@H]1CC[C@@H](n2c(-c3ccc4cnccc4c3)nc3ccc(C(=O)NCc4cccc(C(N)=O)c4)cc32)C1 | binding | competition with immobilised ligand | 1 µM | 46
